Screening results as filed in PubChem BioAssay.
ANO1 activ: activators or potentiators of mouse TMEM16A chloride channel. Q8BHY3. HEK293 TMEM16A/YFP-H148Q/I152L, iodide quench fluorescence; hits give low values. B-score at 10 µM. 340,000 compounds, 0.3% hits;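 active = fluorescence-ratio B-score plate-corrected deviation score at least 3 library SD below zero, with starting fluorescence score within 5 deviations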;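 note: channel opened by trigger with iodide after compound preincubation; score built on the fluorescence ratio of max minus min over baseline; more negative score means more quench and so TMEM16A activation or potentiation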
Target sequence (Q8BHY3 whole entry, looked up): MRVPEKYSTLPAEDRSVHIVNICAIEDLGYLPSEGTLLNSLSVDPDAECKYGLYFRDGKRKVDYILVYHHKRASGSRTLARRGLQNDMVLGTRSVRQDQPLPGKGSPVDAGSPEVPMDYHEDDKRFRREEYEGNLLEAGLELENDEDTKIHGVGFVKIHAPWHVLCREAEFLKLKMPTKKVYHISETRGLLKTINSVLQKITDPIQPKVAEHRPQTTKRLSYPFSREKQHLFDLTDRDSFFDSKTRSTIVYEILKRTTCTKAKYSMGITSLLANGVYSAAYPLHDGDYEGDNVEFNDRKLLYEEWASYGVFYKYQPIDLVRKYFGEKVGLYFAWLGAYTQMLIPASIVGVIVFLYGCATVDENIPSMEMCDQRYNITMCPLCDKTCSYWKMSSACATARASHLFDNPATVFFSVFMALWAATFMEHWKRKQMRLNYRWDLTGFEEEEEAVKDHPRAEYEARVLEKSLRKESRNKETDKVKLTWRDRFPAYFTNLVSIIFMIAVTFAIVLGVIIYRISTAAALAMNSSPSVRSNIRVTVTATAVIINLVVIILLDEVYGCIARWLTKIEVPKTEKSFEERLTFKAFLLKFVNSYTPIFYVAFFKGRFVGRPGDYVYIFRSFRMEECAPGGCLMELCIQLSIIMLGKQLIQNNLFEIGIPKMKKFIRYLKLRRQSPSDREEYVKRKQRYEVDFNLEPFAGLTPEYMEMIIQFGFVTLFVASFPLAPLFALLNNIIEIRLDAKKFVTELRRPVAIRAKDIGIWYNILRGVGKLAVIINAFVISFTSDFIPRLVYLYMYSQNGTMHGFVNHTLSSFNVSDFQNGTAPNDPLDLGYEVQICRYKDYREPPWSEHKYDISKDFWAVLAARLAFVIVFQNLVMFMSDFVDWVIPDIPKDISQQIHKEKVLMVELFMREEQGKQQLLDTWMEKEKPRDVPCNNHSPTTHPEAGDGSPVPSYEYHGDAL
CRFR2-BP antag: CRF-BP/CRF-R2 complex antagonism; HEK293 CRF-R2/CRF-BP, CRF-induced calcium fluorescence; inhibition, % at 11.8 µM; 350,000 compounds, 0.59% hits; AID 588475;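 active = inhibition of the ligand-induced calcium signal above about 50% at the single tested concentration, limit read from the data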
TAAR1 ag: human TAAR1 agonism; 360,000 compounds, 0.99% hits; activation, % at 3 µM; CHO RD-HGA16 TAAR1, Fluo-8 calcium fluorescence; vehicle wells 0%, saturating PEA agonist 100%;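 active = activation above the mean activation of all test compounds in the run plus 3 SD, cut at about 38% in these data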
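System: CHO-derived RD-HGA16 cells with stable Gα16 and human TAAR1. Times: 17-24 h plating, Fluo-8 75 min 37 °C, 30 min RT. Measured by: calcium-sensitive Fluo-8 signal, excitation 470-495, emission 515-575 nm. Read-out basis: % activation relative to PEA EC100 response. Control set: DMSO and PEA EC100. Repeats: no replicates (n 1).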
CRFBP-R2 agonist: CRF-BP/CRF-R2 complex agonism; activation, % at 13.2 µM; 350,000 compounds, 0.46% hits; HEK293 CRF-R2/CRF-BP, calcium dye fluorescence (FLIPR); percent of saturating CRF peptide response; AID 588473;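 active = activation of at least 50%, plus an integration ratio under a set limit after plate pattern correction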;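 note: plate controls were neutral control wells without compound for no effect and CRF at EC100 for full effect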
TMEM16A inh: inhibitors of mouse TMEM16A calcium-activated chloride channel; HEK293 TMEM16A/YFP iodide influx fluorescence, ionomycin; 310,000 compounds, 1.2% hits; normalized B-score (activity score, 25-100; higher = stronger inhibition) at 10 µM;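 active = ratio plate-corrected score three or more library SD toward inhibition, starting fluorescence score within five deviations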;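 note: score derived from kinetic fluorescence span divided by baseline fluorescence per well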
TAAR1 antag: antagonists of human TAAR1. Q96RJ0. CHO RD-HGA16 TAAR1, Fluo-8 calcium fluorescence, antagonist. inhibition, % at 3 µM. 360,000 compounds, 1.5% hits;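 active = inhibition above a per-plate cutoff, the mean inhibition of test compounds on that plate plus 3 SD, cut at about 49% in these data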;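 note: 0% = DMSO plus EC80 beta-PEA response and 100% = DMSO alone without agonist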
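Test system: hTAAR1-expressing CHO RD-HGA16 cells, Gα16-coupled; Probe or stimulus: EC80 β-phenethylamine stimulus; Compound dosing: single nominal final test compound concentration of 3 µM; Timing: 140 s kinetic read after compound, 140 s after agonist; Signal: Fluo-8 calcium-sensitive fluorescence; Measure: % inhibition of agonist calcium response; Controls: DMSO and EC80 PEA controls.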
TAAR1 ag conf: human TAAR1 agonism, confirmed; CHO RD-HGA16 TAAR1, Fluo-8 calcium fluorescence; scaled: DMSO 0%, maximal phenethylamine 100%; shares compounds with TAAR1 ag; activation, % at 3 µM; 2,400 compounds, 82% hits;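 active = activation above a cutoff set at the run's mean compound activation plus 3 SD, cut at about 39% in these data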
Ga16 ag counter: counter-screen for TAAR1 agonists: nonselective agonists in parental cells | shares compounds with TAAR1 ag | CHO-Ga16 parental, Fluo-8 calcium fluorescence; normalized to maximal ATP response, DMSO zero | activation, % at 3 µM | 2,400 compounds, 50% hits | AID 651787;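 active = activation above the run cutoff, the mean activation over all tested wells plus 3 SD, cut at about 12% in these data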;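 note: 0% = DMSO wells and 100% = maximal ATP response on the peak over basal ratio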
TAAR1 desens: human TAAR1 agonist that also desensitizes the receptor | shares compounds with TAAR1 ag | CHO RD-HGA16 hTAAR1, Fluo-8 calcium, beta-PEA response inhibition | inhibition, % at 3 µM | 2,400 compounds, 46% hits;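 active = inhibition above the run cutoff, the mean inhibition of all test compounds plus 3 SD, cut at about 49% in these data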;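 note: beta-PEA stimulus applied at its EC80; loss of beta-PEA calcium signal after compound pretreatment read as receptor desensitization; 0% = DMSO with beta-PEA at EC80 and 100% = DMSO alone without agonist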
Ga16 nonsel ant: nonselective Ga16 antagonist in TAAR1 agonist counter-screen; AID 651952; inhibition, % at 3 µM; 2,400 compounds, 39% hits; shares compounds with TAAR1 ag; CHO-Ga16 ATP-induced calcium, Fluo-8 fluorescence;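 active = inhibition above the plate's mean compound inhibition plus 3 SD, computed per plate, cut at about 22% in these data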;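 note: 0% = EC80 ATP with DMSO and 100% = DMSO wells without ATP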
The depositor's hits bear a star; i = inactive; nt = not tested or not shown; + = active, no number. Sampled rows, rich in hits. Any-hit rate of the full collection: about 3.9%.

SMILES	ANO1 activ	CRFR2-BP antag	TAAR1 ag	CRFBP-R2 agonist	TMEM16A inh	TAAR1 antag	TAAR1 ag conf	Ga16 ag counter	TAAR1 desens	Ga16 nonsel ant
O=c1ccn([C@@H]2O[C@H](CNCc3c(OCc4ccccc4F)ccc4ccccc34)[C@@H](O)[C@H]2O)c(=O)[nH]1	nt	nt	2	nt	nt	-12	nt	nt	nt	nt
COc1ccc(OCCNC(=O)C2(C)CCN2Cc2ccc3ccccc3c2)cc1 (stereo unspecified)	nt	nt	2	nt	nt	42	nt	nt	nt	nt
CN1C(=O)/C(=C\c2ccc(N(C)C)cc2)OC1=S	i	-187	100*	211*	i	62*	87*	116*	58*	68*
Cc1ccc(N(CC(=O)Nc2ccccc2C(=O)NCc2ccco2)S(=O)(=O)c2ccccc2)cc1C	i	15	2	7	i	14	nt	nt	nt	nt
O=C(Nc1ccc(OCC(F)(F)C(F)F)c(C(F)(F)F)c1)c1ccccc1	i	1	5	1	i	35	nt	nt	nt	nt
CC1(C)OC1COc1c2ccoc2cc2oc(=O)ccc12 (stereo unspecified)	i	9	-1	1	i	-12	nt	nt	nt	nt
COc1ccccc1CCn1cnc(-c2ccccc2OC)c1C(C)C	nt	nt	52*	nt	nt	29	79*	7	60*	14
Cc1ccc(NC(=O)c2cc3ccccc3o2)nc1	i	-5	2	0	i	-15	nt	nt	nt	nt
Cc1cccc(NS(=O)(=O)c2cccc(C(=O)N3CCC3)c2)c1	i	-9	1	-1	nt	-4	nt	nt	nt	nt
N=c1c2c(-c3ccccc3)c(-c3ccccc3)n(Cc3ccco3)c2ncn1Cc1ccco1	i	-35	86*	34	100*	46	91*	54*	75*	37*
COc1ccccc1CCNC(=O)CC1C(=O)NCCN1CCCc1ccccc1 (stereo unspecified)	i	7	74*	0	i	17	71*	2	43	11
CN1/C(=C\C=C2/SC(=S)NC2=O)C(C)(C)c2ccccc21	i	-144	289*	164*	i	109*	70*	85*	85*	86*
O=S(=O)(CCc1ccncc1)c1ccc(Cl)cc1	i	5	4	0	i	-2	nt	nt	nt	nt
CC(=O)c1ccc(Oc2cnccn2)cc1	i	-9	0	0	i	0	nt	nt	nt	nt
COc1cccc(C(=O)N2CCC[C@@H]2C(=O)N2CCC[C@H]2C(=O)NCc2ccccc2)c1	nt	nt	4	nt	nt	-22	nt	nt	nt	nt
CCOc1ccc(-c2c(C(=O)N/N=C(\C)c3cccs3)nnn2-c2nonc2N)cc1	i	-52	85*	5	i	-10	98*	63*	19	7
C=CCNC(=O)CN1C(=O)NC(C)(c2ccc(OC)cc2)C1=O (stereo unspecified)	i	0	-3	-1	i	0	nt	nt	nt	nt
CCOC(=O)N[C@@H](Cc1cccnc1)C(=O)N1CCC[C@H]1C(=O)NCCc1ccccc1Cl	nt	nt	67*	nt	nt	61*	89*	5	86*	5
COc1ccc2c(OC)cc(=O)n(C)c2c1	i	-1	68*	-1	i	-14	7	5	6	4
Cc1ccc(C(=O)NC(=S)NNC(=O)c2ccccc2O)cc1	i	12	114*	90*	i	32	127*	97*	77*	45*
O=C(NNC(=O)C12CC3CC(CC(C3)C1)C2)c1ccncc1	i	8	1	2	i	-4	nt	nt	nt	nt
CCOC(=O)COc1coc(CN2CCN(c3ccc(F)cc3)CC2)cc1=O	i	-2	2	-1	i	-7	nt	nt	nt	nt
NC(=O)c1cc(-c2csc(NCCc3ccccc3)n2)ccc1O	i	-17	49*	1	i	-11	46*	6	21	19
Cn1c(CS/C(N)=N/N=C/c2ccccc2)c(Br)c(=O)n1-c1ccccc1	i	24	44*	-3	i	-14	46*	6	-4	1
OC(COC(c1ccc(Cl)cc1)c1ccc(Cl)cc1)CN1CCc2ccccc2C1 (stereo unspecified)	i	-77	82*	3	i	25	81*	3	49*	13
SMILES	ANO1 activ	CRFR2-BP antag	TAAR1 ag	CRFBP-R2 agonist	TMEM16A inh	TAAR1 antag	TAAR1 ag conf	Ga16 ag counter	TAAR1 desens	Ga16 nonsel ant
Cc1cc(C)c2c(=O)n(CC(=O)Nc3cccc(F)c3)sc2n1	i	-4	70*	5	i	72*	95*	54*	88*	60*
CCN(CC)CCNC(=O)c1ccc(NC(=O)c2cccc(S(=O)(=O)N3CCc4ccccc43)c2)cc1	i	-23	60*	0	nt	2	60*	0	39	10
COc1ccc(CCN(C)CC(O)COc2ccc(C(C)=O)cc2OC)cc1OC (stereo unspecified)	i	2	2	-2	i	-23	nt	nt	nt	nt
COc1cccc(O)c1CN1CCC(C(=O)Nc2ccc(-c3cccc(C)c3)cc2)CC1	i	-13	53*	-1	i	34	33	18*	41	37*
COc1ccc(-c2cc(-c3nnc(COC(=O)c4ccc(O)cc4)o3)c3ccccc3n2)cc1OC	i	-23	16	5	i	48	nt	nt	nt	nt
COc1ccc(N=Cc2sc(O)c3ccccc23)cc1	i	-320	84*	271*	i	64*	46*	72*	53*	69*
Cn1cnnc1SCC(=O)Nc1ccc2nc(SCc3ccccc3)sc2c1	i	-5	44*	1	i	2	48*	21*	24	25*
Cc1cc(N/N=C/c2ccc(O)cc2O)nc(N2CCOCC2)n1	i	17	nt	-1	i	nt	nt	4	nt	9
CC(=O)c1cccc(OCC(O)CNCCc2ccc(Cl)cc2)c1 (stereo unspecified)	i	10	nt	1	i	nt	nt	6	nt	-1
NC(N)=NN=C(c1ccc(F)cc1)c1ccc(C(F)(F)F)cc1	i	-45	51*	3	nt	-1	65*	32*	34	28*
